Reference: ChEMBL document CHEMBL1140143, “Combining ligand-based pharmacophore modeling, quantitative structure-activity relationship analysis and in silico screening for the discovery of new potent hormone sensitive lipase inhibitors” (J Med Chem, 2008)

Experiments:
[1] = target: T1, Hormone-sensitive lipase (Rattus norvegicus) (UniProt P15304); experiment: Inhibition of HSL in Wistar rat isolated fat cells at 1 uM by spectrophotometric assay
T1 sequence (whole entry): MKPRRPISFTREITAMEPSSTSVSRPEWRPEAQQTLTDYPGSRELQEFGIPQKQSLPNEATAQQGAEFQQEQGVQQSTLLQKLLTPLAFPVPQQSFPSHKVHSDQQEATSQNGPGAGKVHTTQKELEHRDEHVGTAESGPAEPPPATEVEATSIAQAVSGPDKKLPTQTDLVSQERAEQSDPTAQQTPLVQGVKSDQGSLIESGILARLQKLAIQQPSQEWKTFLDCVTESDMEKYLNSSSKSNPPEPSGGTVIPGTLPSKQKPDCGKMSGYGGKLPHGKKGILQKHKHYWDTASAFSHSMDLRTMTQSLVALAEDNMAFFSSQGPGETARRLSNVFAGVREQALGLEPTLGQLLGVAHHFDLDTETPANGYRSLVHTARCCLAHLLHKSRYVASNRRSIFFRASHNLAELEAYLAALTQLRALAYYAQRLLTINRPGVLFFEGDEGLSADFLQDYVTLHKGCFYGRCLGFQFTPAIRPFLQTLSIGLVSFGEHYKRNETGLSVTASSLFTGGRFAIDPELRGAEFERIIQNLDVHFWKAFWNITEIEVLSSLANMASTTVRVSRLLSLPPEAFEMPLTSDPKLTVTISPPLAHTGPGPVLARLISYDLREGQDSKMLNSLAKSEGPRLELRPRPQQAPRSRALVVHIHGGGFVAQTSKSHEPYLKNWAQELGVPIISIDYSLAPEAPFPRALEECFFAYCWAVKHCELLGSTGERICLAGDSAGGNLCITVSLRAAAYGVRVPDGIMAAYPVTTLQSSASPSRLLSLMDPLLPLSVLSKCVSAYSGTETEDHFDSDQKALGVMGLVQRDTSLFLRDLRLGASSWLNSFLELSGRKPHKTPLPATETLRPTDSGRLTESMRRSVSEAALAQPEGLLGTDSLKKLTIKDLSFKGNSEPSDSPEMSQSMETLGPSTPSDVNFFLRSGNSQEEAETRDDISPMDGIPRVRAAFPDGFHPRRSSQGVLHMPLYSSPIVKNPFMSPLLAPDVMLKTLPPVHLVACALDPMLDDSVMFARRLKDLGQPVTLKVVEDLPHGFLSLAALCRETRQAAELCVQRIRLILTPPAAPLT
Method in brief: (§1)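 HSL extract from male Wistar rat epididymal fat cells (collagenase-isolated, homogenized in Tris-HCl pH 7.0/sucrose, ether-extracted supernatant). Enzyme preincubated with compound 30 min at 37 °C, then p-nitrophenyl butyrate added at 10 µM in phosphate buffer pH 7.25 with dithioerythritol; DMSO ≤1.0%. A400 read at 1, 3, 6 min at 37 °C; residual activity versus no-compound control; mean of ≥3 measurements.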

[2] = target: T2, Hormone-sensitive lipase (Rattus norvegicus, UniProt P15304); experiment: Inhibition of HSL in Wistar rat isolated fat cells by spectrophotometric assay
T2 sequence (P15304 whole entry): T1 sequence (whole entry)

[3] = target: T1, Hormone-sensitive lipase (Rattus norvegicus); experiment: Inhibition of HSL in Wistar rat isolated fat cells at 10 uM by spectrophotometric assay; method in brief: as §1

Compound | inhibition [1] | IC50 [2] | inhibition [3]
COc1cccc(CSC(C(=O)O)c2ccccc2)c1 (stereo unspecified) | 67% | 510 nM | 
COc1ccc2cc([C@H](C)C(=O)O)ccc2c1 |  |  | 64%
COc1ccc(Cc2ccc3nc(O)cc(C)c3c2)cc1S(=O)(=O)O |  |  | 24%
O=C(NC(Cc1ccccc1)C(=O)O)C(=O)c1c[nH]c2ccc(Cl)cc12 (stereo unspecified) |  |  | 26%
COc1cc(CNC(=O)CCCC/C=C/C(C)C)ccc1O |  |  | 33%
O=C(COC(=O)c1ccccc1)c1ccccc1 | 9% |  | 
COC(=O)c1cc(Oc2ccc(Cl)cc2Cl)ccc1[N+](=O)[O-] [BIFENOX] | 60% | 430 nM | 
CC(=O)Oc1cc(OCCCc2ccc(F)cc2)cc2c1-c1ccccc1CC2 | 24% |  | 
Cc1ccc(-c2nc(SCc3ccccc3)nc(O)c2CCO)cc1 | 45% |  | 
COc1ccc(Br)c(C(=O)O)c1OS(=O)(=O)c1ccc(C)cc1 |  |  | 30%
Cc1ncc(COCc2ccccc2)c(CO)c1OCc1ccccc1 |  |  | 31%
COc1ccc(C(O)c2cc3ccccc3n2S(=O)(=O)c2ccccc2)cc1 (stereo unspecified) |  |  | 29%
COC(=O)C1Oc2ccc(Cl)cc2C1=O (stereo unspecified) |  |  | 3%
CC(C)=NNc1ccnc(SCc2ccccc2)n1 |  |  | 2%
COC(=O)c1nnn(CCc2c[nH]c3ccccc23)c1C(=O)OC |  | 5000 nM | 52%
O=C(CC(=O)c1ccccc1)c1ccccc1 |  |  | 28%
CC(C)[C@H](C(=O)O[C@H](C#N)c1cccc(Oc2ccccc2)c1)c1ccc(Cl)cc1 | 33% |  | 
O=C(/C=C/c1ccccc1)OCCc1ccccc1 | 12% |  | 
O=C(O)/C(=N\OCc1ccccc1)c1ccccc1 | 21% |  | 
COC(=O)c1ccc(C)c(NS(=O)(=O)c2ccc3c(c2)c(=O)sn3C)c1 |  |  | 24%
CCSCc1ccccc1OC(=O)NC [ETHIOFENCARB] |  | 370 nM | 52%
CCOC(=O)c1c(C)c2c(n1C)CC/C(=C\N1CCCCC1)C2=O |  |  | 10%
COC1=CC(=O)OC(c2ccco2)C1 (stereo unspecified) |  |  | 12%
O=c1c(O)c(-c2ccccc2)oc2ccccc12 | 23% |  | 
CCOc1ccc([Si](C)(C)CCCc2ccc(F)c(Oc3ccccc3)c2)cc1 | 6% |  | 

Compound | inhibition [1] | IC50 [2] | inhibition [3]
O=S(=O)(Oc1ccc(Cl)cc1)c1ccc(Cl)cc1 |  |  | 26%
O=C(/C(=N/c1ccccc1)NO)c1ccccc1 |  |  | 23%
CC(C)C(C(=O)OC(C#N)c1cccc(Oc2ccccc2)c1)c1ccc(Cl)cc1 (stereo unspecified) | 37% |  | 
CCCCOc1ccc(Oc2ccc(C(F)(F)F)cc2[N+](=O)[O-])cc1 | 64% | 210 nM | 
COc1ccc(C(=O)c2ccccc2)c(O)c1 [OXYBENZONE] |  | 3250 nM | 44%
CCOC(=O)c1nc2ccccc2nc1NCc1ccc(OC)cc1 | 27% |  | 
O=C(OCc1ccccc1)c1ccccc1 [BENZYL BENZOATE] |  | 1100 nM | 66%
Cc1ccc(S(=O)(=O)Nc2cccc3cc(Cl)ccc23)cc1 | 15% |  | 
CC1(C)C(C(=O)OC(C#N)c2cccc(Oc3ccccc3)c2)C1(C)C (stereo unspecified) | 35% |  | 
COC(=O)Cc1nc2ccc(OC)cc2nc1O |  |  | 15%
CCCCCCSc1nc(-c2ccc(Cl)cc2)nn1C(=O)N1CCOCC1 |  | 882 nM | 
O=C(N1CCCCC1)n1nc(-c2ccc(Cl)cc2)nc1SCC1CC1 |  | 3.53 nM | 
Cc1c(C(C)C)c(=O)on1C(=O)N1CC(C)CCC1C (stereo unspecified) |  | 460 nM | 
COCCc1c(C)n(C(=O)N2CCC(c3ccccc3)CC2)oc1=O |  | 11 nM | 
Cc1c(C(C)C)c(=O)on1C(=O)NC(C)(C)C |  | > 1000 nM | 
CCCCCCSc1nc(-c2ccc(C)cc2)nn1C(=O)N(C)C |  | 882 nM | 
CCC(CCC#N)C(=O)c1ccc(C)o1 (stereo unspecified) |  |  | 14%
Cc1c(C)n(C(=O)N2CCCCC2)oc1=O |  | 13 nM | 
Cc1c(C(C)C)c(=O)on1C(=O)N1CC=CC1 |  | 72 nM | 
COC1=CC(=O)OC(C)(c2ccccc2)C1 (stereo unspecified) |  |  | 24%
O=C(N1CCOCC1)n1nc(-c2ccc(Cl)cc2)nc1SCC(F)(F)F |  | 159 nM | 
CCCCc1c(C)n(C(=O)N2CCC(C)CC2)oc1=O |  | 1 nM | 
Cc1c(C(C)C)c(=O)on1C(=O)N1CC(C)CC(C)C1 (stereo unspecified) |  | 326 nM | 
Cc1c(C2CCS(=O)(=O)CC2)c(=O)on1C(=O)N1CCCCC1 |  | 55 nM | 
